Laboratory results: ChEMBL document CHEMBL1811873, “Peroxisome proliferator-activated receptor agonists with phenethylphenylphthalimide skeleton derived from thalidomide-related liver X receptor antagonists: relationship between absolute configuration and subtype selectivity” (Bioorg Med Chem, 2011)
Activity calls are given as the source filed them. No cut-off for these calls is given here.

Experiments:
[1] = molecular target: T1, Peroxisome proliferator-activated receptor alpha (Homo sapiens) (UniProt Q07869); test: Agonist activity at human PPARalpha expressed in HEK293 after 8 hrs by luciferase reporter gene assay relative to fenofibric acid; type: functional, cell-based
T1 sequence (whole entry): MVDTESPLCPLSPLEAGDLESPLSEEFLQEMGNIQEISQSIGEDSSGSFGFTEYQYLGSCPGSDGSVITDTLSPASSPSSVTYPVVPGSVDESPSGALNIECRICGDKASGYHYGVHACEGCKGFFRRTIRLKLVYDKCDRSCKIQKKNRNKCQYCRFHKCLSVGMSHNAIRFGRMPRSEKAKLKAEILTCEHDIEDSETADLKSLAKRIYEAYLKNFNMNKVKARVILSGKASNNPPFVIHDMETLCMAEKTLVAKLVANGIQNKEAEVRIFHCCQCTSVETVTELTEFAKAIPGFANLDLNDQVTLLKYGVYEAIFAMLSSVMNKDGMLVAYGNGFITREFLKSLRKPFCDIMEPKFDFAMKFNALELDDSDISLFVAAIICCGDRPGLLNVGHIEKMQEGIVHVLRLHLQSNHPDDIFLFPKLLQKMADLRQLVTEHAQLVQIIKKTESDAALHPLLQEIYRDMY
Procedure, shortened: (§1)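 GAL4N-hPPAR LBD chimera with TK-MH100x4-LUC reporter in calcium-phosphate-transfected HEK293 (DMEM, 5% FBS), compounds added 8 h post-transfection. Luciferase was normalized to β-galactosidase. Percent efficacy (Emax) was taken at the maximal stimulatory response relative to 10 µM fenofibric acid (PPARα), 100 nM GW501516 (PPARδ) or 10 µM ciglitazone (PPARγ). Triplicate, at least twice.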

[2] = molecular target: T2, Peroxisome proliferator-activated receptor gamma (Homo sapiens, UniProt P37231); test: Agonist activity at PPARgamma expressed in HEK293 after 8 hrs by luciferase reporter gene assay; type: functional, cell-based
T2 sequence (P37231 whole entry): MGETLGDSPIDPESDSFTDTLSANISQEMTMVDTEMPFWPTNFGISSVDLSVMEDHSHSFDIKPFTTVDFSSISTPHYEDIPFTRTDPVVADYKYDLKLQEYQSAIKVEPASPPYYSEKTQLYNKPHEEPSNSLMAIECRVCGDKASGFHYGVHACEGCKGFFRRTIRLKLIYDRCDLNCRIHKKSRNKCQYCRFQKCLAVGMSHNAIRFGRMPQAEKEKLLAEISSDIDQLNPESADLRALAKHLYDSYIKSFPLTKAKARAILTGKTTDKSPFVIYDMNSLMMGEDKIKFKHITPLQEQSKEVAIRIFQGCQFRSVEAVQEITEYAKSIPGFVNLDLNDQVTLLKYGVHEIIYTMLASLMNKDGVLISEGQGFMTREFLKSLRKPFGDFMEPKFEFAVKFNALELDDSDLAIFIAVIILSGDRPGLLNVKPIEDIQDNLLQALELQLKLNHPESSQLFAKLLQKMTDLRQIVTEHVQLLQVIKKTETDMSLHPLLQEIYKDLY
Procedure, shortened: (§2)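 HEK293 cells grown in DMEM with 5% FBS at 37 °C in 5% CO2 were calcium-phosphate co-transfected with CMX-GAL4N-hPPAR LBD (subtype-specific), TK-MH100x4-LUC reporter and CMX β-galactosidase for normalization. Compounds were added 8 h post-transfection. Luciferase was read by luminometer and β-galactosidase by plate reader. Values are normalized averages; triplicate, repeated at least twice.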

[3] = molecular target: T3, Peroxisome proliferator-activated receptor delta (Homo sapiens, UniProt Q03181); test: Agonist activity at PPARdelta expressed in HEK293 after 8 hrs by luciferase reporter gene assay; type: functional, cell-based; procedure, shortened: as §2
T3 sequence (Q03181 whole entry): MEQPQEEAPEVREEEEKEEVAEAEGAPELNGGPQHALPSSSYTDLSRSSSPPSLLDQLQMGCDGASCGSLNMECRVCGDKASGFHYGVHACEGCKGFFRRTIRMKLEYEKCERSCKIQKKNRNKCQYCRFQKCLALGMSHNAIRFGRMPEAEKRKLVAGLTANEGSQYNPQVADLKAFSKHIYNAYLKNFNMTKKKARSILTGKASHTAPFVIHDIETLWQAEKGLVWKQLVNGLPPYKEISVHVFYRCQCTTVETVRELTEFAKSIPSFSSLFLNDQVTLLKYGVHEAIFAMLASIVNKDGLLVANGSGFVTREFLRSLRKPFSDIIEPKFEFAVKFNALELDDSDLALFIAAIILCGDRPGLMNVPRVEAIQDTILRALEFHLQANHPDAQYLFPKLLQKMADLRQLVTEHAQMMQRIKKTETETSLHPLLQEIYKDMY

[4] = molecular target: T4, Peroxisome proliferator-activated receptor delta (Homo sapiens) (UniProt Q03181); test: Agonist activity at human PPARdelta expressed in HEK293 after 8 hrs by luciferase reporter gene assay relative to GW501516; type: functional, cell-based; procedure, shortened: as §1
T4 sequence (whole entry): T3 sequence (Q03181 whole entry)

[5] = molecular target: T5, Peroxisome proliferator-activated receptor gamma (Homo sapiens) (UniProt P37231); test: Agonist activity at PPARgamma expressed in HEK293 after 8 hrs by luciferase reporter gene assay relative to ciglitazone; type: functional, cell-based; procedure, shortened: as §1
T5 sequence (whole entry): T2 sequence (P37231 whole entry)

[6] = molecular target: T6, Peroxisome proliferator-activated receptor alpha (Homo sapiens, UniProt Q07869); test: Agonist activity at human PPARalpha expressed in HEK293 after 8 hrs by luciferase reporter gene assay; type: functional, cell-based; procedure, shortened: as §2
T6 sequence (Q07869 whole entry): T1 sequence (whole entry)

[7] = molecular target: T7, Bile acid receptor (Homo sapiens) (UniProt Q96RI1); test: Agonist activity at FXR transfected in HEK293 cells by luciferase reporter gene assay; type: functional, cell-based
T7 sequence (whole entry): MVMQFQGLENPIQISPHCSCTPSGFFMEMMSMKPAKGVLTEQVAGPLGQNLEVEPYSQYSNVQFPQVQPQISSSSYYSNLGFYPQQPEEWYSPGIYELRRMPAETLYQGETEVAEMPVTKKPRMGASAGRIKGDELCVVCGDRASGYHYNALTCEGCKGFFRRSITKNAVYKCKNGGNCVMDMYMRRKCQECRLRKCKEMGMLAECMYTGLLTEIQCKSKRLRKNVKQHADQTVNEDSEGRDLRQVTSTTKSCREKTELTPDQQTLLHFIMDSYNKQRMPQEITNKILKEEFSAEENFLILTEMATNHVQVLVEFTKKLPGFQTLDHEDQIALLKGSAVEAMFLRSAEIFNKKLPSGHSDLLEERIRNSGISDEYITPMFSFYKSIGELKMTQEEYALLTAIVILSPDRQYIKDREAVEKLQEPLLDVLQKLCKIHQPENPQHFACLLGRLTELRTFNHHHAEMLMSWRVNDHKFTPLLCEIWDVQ

[8] = molecular target: T7, Bile acid receptor (Homo sapiens); test: Antagonist activity at FXR transfected in HEK293 cells by luciferase reporter gene assay; type: functional, cell-based
[9] = molecular target: T8, Oxysterols receptor LXR-alpha (Homo sapiens) (UniProt Q13133); test: Agonist activity at LXR; type: functional
T8 sequence (whole entry): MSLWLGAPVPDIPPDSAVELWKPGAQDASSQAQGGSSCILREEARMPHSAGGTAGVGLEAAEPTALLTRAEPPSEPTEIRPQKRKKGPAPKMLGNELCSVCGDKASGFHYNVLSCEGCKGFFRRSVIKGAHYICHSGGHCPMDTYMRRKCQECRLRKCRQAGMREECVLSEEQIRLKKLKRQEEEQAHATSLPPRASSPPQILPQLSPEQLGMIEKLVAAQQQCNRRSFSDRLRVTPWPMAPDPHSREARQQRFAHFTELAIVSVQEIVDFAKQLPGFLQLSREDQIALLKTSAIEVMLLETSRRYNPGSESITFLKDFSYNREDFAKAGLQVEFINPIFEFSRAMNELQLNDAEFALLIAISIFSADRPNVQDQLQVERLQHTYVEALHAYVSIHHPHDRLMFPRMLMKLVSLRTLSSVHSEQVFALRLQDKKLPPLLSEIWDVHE

[10] = molecular target: T8, Oxysterols receptor LXR-alpha (Homo sapiens); test: Antagonist activity at LXR; type: functional

Structure (SMILES) | Emax [1] [%] | EC50 [2] [µM] | EC50 [3] [µM] | Emax [4] [%] | Emax [5] [%] | EC50 [6] [µM] | Activity [7] | Activity [8] | Activity [9] | Activity [10]
CCC(Cc1ccc(CCc2ccc(N3C(=O)c4ccccc4C3=O)cc2O)cc1)C(=O)O (stereo not given) | 20 | 17 | 25 | 7 | 21 | 14 | – | – | – | –
O=C(O)CCCCCCc1ccc(CCc2ccc(N3C(=O)c4ccccc4C3=O)cc2)cc1 | 8 | – | – | 4 | 5 | – | – | – | – | –
CC[C@H](Cc1ccc(CCc2ccc(N3C(=O)c4ccccc4C3=O)cc2OC)cc1)C(=O)O | 103 | 12 | – | 8 | 40 | 4.5 | – | – | – | –
O=C(O)CCc1ccc(CCc2ccc(N3C(=O)c4ccccc4C3=O)cc2)cc1 | 53 | – | 13 | 27 | 7 | 11 | inactive | inactive | inactive | inactive
O=C(O)CCCOc1ccc(CCc2ccc(N3C(=O)c4ccccc4C3=O)cc2)cc1 | 0 | 12 | – | 1 | 31 | – | inactive | inactive | inactive | inactive
CC[C@@H](Cc1ccc(CCc2ccc(N3C(=O)c4ccccc4C3=O)cc2OC)cc1)C(=O)O | 66 | 7.1 | 7.3 | 41 | 102 | 8.9 | – | – | – | –
O=C(O)CCCCCOc1ccc(CCc2ccc(N3C(=O)c4ccccc4C3=O)cc2)cc1 | 0 | – | – | 0 | 6 | – | inactive | inactive | – | –
CCC(Cc1ccc(CCc2ccc(N3C(=O)c4ccccc4C3=O)cc2)cc1)C(=O)O (stereo not given) | 72 | 11 | 14 | 22 | 42 | 6.6 | inactive | inactive | – | –
O=C(O)CCCCc1ccc(CCc2ccc(N3C(=O)c4ccccc4C3=O)cc2)cc1 | 4 | – | – | 4 | 7 | – | – | – | – | –
O=C(O)COc1ccc(CCc2ccc(N3C(=O)c4ccccc4C3=O)cc2)cc1 | 29 | – | 62 | 10 | 6 | 29 | inactive | inactive | inactive | inactive
O=C(O)c1ccc(CCc2ccc(N3C(=O)c4ccccc4C3=O)cc2)cc1 | 14 | – | – | 0 | 2 | 33 | – | – | – | –
CCCCOc1cc(N2C(=O)c3ccccc3C2=O)ccc1CCc1ccc(CC(CC)C(=O)O)cc1 (stereo not given) | 63 | 7.9 | 3.2 | 32 | 36 | 1.8 | inactive | inactive | – | –

Now from value to molecule:

Emax [1] [%] | EC50 [2] [µM] | EC50 [3] [µM] | Emax [4] [%] | Emax [5] [%] | EC50 [6] [µM] | Activity [7] | Activity [8] | Activity [9] | Activity [10] | Structure (SMILES)
69 | 3.2 | 1.9 | 29 | 62 | 1.7 | – | – | – | – | CCOc1cc(N2C(=O)c3ccccc3C2=O)ccc1CCc1ccc(C[C@H](CC)C(=O)O)cc1
102 | 9.3 | 4.8 | 33 | 49 | 1.4 | inactive | inactive | – | – | CCOc1cc(N2C(=O)c3ccccc3C2=O)ccc1CCc1ccc(CC(CC)C(=O)O)cc1 (racemic)
70 | – | – | 8 | 7 | 2.5 | – | – | – | – | CCCOc1cc(N2C(=O)c3ccccc3C2=O)ccc1CCc1ccc(C[C@@H](CC)C(=O)O)cc1
126 | 6.9 | 9.7 | 12 | 23 | 1.1 | – | – | – | – | CCOc1cc(N2C(=O)c3ccccc3C2=O)ccc1CCc1ccc(C[C@@H](CC)C(=O)O)cc1
70 | 6.9 | 2.9 | 40 | 26 | 1.7 | inactive | inactive | – | – | CCCOc1cc(N2C(=O)c3ccccc3C2=O)ccc1CCc1ccc(CC(CC)C(=O)O)cc1 (racemic)
73 | 8.5 | 11 | 24 | 78 | 3.4 | inactive | inactive | – | – | CCC(Cc1ccc(CCc2ccc(N3C(=O)c4ccccc4C3=O)cc2OC)cc1)C(=O)O (racemic)
87 | 5.2 | 1.8 | 54 | 36 | 1.7 | – | – | – | – | CCCOc1cc(N2C(=O)c3ccccc3C2=O)ccc1CCc1ccc(C[C@H](CC)C(=O)O)cc1
